Results on one molecule are retold here after ChEMBL document CHEMBL6083235, “Synthesis, evaluation and mechanistic insights of novel IMPDH inhibitors targeting ESKAPEE bacteria” (Eur J Med Chem, 2024).

One may read the inhibition as the relative decrease from the control value, in per cent.

Data set [1] can be described thus: Metabolic stability in mouse liver microsomes assessed as recovery in absence of NADPH measured after 120 mins. Format: ADME, Microsome. To be noted: read-out: Drug recovery.
For data set [2], the system named is Staphylococcus aureus. In words: Antibacterial activity against methicillin-resistant Staphylococcus aureus ATCC 43300 assessed as growth inhibition at 32 ug/ml relative to control. Format: functional.
The target in data set [3] is Inosine-5'-monophosphate dehydrogenase 2 (Homo sapiens) (UniProt P12268). In words: Inhibition of human IMPDH2 extracted form Escherichia coli BL21 (DE3)pDIA17 assessed as formation of NADH at 50 uM.
Data set [4] concerns the target T1, Inosine-5'-monophosphate dehydrogenase (Pseudomonas aeruginosa (strain ATCC 15692 / DSM 22644 / CIP 104116 / JCM14847 / LMG 12228 / 1C / PRS 101 / PAO1)) (UniProt Q9HXM5).
T1 sequence (whole entry): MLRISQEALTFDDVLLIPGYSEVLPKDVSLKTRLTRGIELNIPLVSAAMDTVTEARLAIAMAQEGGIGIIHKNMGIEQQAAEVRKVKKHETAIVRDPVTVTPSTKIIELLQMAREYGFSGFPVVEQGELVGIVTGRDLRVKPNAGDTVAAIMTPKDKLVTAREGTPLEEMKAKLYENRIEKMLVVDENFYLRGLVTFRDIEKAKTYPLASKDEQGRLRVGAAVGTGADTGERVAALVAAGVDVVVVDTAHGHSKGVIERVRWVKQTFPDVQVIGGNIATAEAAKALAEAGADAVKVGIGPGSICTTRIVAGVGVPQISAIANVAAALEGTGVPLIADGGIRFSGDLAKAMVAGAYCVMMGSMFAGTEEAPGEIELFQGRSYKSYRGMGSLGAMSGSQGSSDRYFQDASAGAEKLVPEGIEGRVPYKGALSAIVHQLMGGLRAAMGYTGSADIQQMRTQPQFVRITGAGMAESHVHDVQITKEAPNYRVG
In words: Inhibition of Pseudomonas aeruginosa IMPDH extracted form Escherichia coli BL21 (DE3)pDIA17 assessed as formation of NADH at 50 uM relative to control. A digest of the protocol: (§1)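 His-tagged wild-type IMPDH (E. coli, P. aeruginosa or S. aureus) made in E. coli BL21(DE3)/pDIA17, purified by metal-affinity then gel filtration. NADH formation followed at 340 nm, 30 °C, with 0.2 mM IMP, 0.4 mM NAD⁺, 0.2 mM MgATP, 2 mM MgCl₂. Buffers: pa Tris-HCl 50 mM pH 8; ec Tris-HCl 50 mM pH 8, KCl 50 mM; sa Na₂CO₃ 50 mM pH 9.2, KCl 20 mM. Compound at 50 μM; % inhibition vs compound-free activity.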

The test system of the next data set is Pseudomonas aeruginosa. In words: Inhibition of Pseudomonas aeruginosa IMPDH delta Bateman domain extracted form Escherichia coli BL21 (DE3)pDIA17 assessed as formation of NADH at 50 uM relative to control. The essentials:
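Bateman-domain-deleted IMPDH (E. coli or P. aeruginosa), His-tagged, made in E. coli BL21(DE3)/pDIA17. NADH formation at 340 nm, 30 °C, 0.2 mM IMP, 0.4 mM NAD⁺, 0.2 mM MgATP, 2 mM MgCl₂. Buffer: ec Tris-HCl 50 mM pH 9, KCl 100 mM; pa Tris-HCl 50 mM pH 8, KCl 100 mM. Compound 50 μM; % inhibition relative to uninhibited enzyme.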

Data set [5] is described as follows: Inhibition of Pseudomonas aeruginosa IMPDH delta Bateman domain in absence of detergent. The essentials:
(§2)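 Bateman-domain-deleted IMPDH (E. coli or P. aeruginosa) from E. coli BL21(DE3)/pDIA17; NADH at 340 nm, 30 °C, 0.2 mM IMP, 0.4 mM NAD⁺, 0.2 mM MgATP, 2 mM MgCl₂; buffers as per variant (ec Tris-HCl pH 9/KCl 100 mM; pa Tris-HCl pH 8/KCl 100 mM). I50 by dose-response logistic fit, at least three experiments.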

Data set [6] concerns Staphylococcus aureus. In words: Inhibition of Staphylococcus aureus IMPDH extracted form Escherichia coli BL21 (DE3)pDIA17 assessed as formation of NADH at 50 uM relative to control. A digest of the protocol:
as §1

A short description of data set [7]: Inhibition of Pseudomonas aeruginosa IMPDH delta Bateman domain in presence of detergent by detergent-sensitive enzyme-inhibition assay. The essentials:
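P. aeruginosa ΔBateman IMPDH dose-response run under reference conditions (0.2 mM IMP, 0.4 mM NAD⁺, 0.2 mM MgATP, 2 mM MgCl₂; Tris-HCl 50 mM pH 8, KCl 100 mM; 30 °C, NADH at 340 nm) with 0.01 % Triton X-100 included, to exclude colloidal aggregation; I50 from logistic fit.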

A short description of data set [8]: Inhibition of Pseudomonas aeruginosa IMPDH delta Bateman domain extracted form Escherichia coli BL21 (DE3)pDIA17 assessed as formation of NADH. To be noted: read-out: I50. A digest of the protocol:
as §2

Data set [9] relates to Mycobacterium tuberculosis. The data set can be described thus: Inhibition of Mycobacterium tuberculosis TMP kinase using 0.05 dTMP and 0.5 mM MgATP by measuring NADH consumption at 20 uM by coupled spectrophotometric assay. A digest of the protocol: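 Recombinant M. tuberculosis TMP kinase; activity at 30 °C by NADH consumption at 340 nm in a pyruvate kinase/lactate dehydrogenase/nucleoside diphosphate kinase coupled assay (2 units each). Medium: 50 mM Tris-HCl pH 7.4, 50 mM KCl, 2 mM MgCl2, 0.2 mM NADH, 1 mM phosphoenolpyruvate. ATP held at 0.5 mM and dTMP at 0.05 mM; compound at 20 μM.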

In data set [10] the target is T1, Inosine-5'-monophosphate dehydrogenase (Pseudomonas aeruginosa (strain ATCC 15692 / DSM 22644 / CIP 104116 / JCM14847 / LMG 12228 / 1C / PRS 101 / PAO1)). The data set can be described thus: Non-competitive inhibition of Pseudomonas aeruginosa IMPDH by Lineweaver-Burk plot analysis. The essentials:
(§3)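 Steady-state kinetics of P. aeruginosa ΔBateman IMPDH: initial rates (NADH at 340 nm, 30 °C, Tris-HCl 50 mM pH 8, KCl 100 mM) measured across variable IMP at saturating 2 mM NAD⁺, without or with several inhibitor concentrations; data from at least three experiments fitted to Michaelis–Menten and shown as Lineweaver-Burk plots.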

Data set [11] in a line: Metabolic stability in mouse liver microsomes assessed as recovery in presence of NADPH measured after 120 mins. Format: ADME, Microsome. Particulars: read-out: Drug recovery.
The next data set deals with Caco-2. The data set can be described thus: Cytotoxicity against human Caco-2 cells assessed as cell viability at 10 uM measured after 72 hrs by Alamar blue assay. Format: toxicity, cell-based. To be noted: caco-2, 72 h. The essentials:
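Confluent Caco-2 monolayers (seeded 1.10⁵ cells/cm², 48 h growth; DMEM 25 mM glucose, 10 % FBS, NEAA, 37 °C, 5 % CO₂) exposed 72 h; vehicle 0.1 % DMSO, 0.2 % Triton X-100 as cytotoxic control. Rinsed with PBS, 5 % Alamar Blue in FBS-free medium 30 min at 37 °C; resorufin fluorescence (ex 530/em 570 nm) relative to DMSO. Mean ± SEM, three independent experiments.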
Background: The colour change of resazurin is a common sign of viable cells or microbes.

Data set [12] concerns the target T1, Inosine-5'-monophosphate dehydrogenase (Pseudomonas aeruginosa (strain ATCC 15692 / DSM 22644 / CIP 104116 / JCM14847 / LMG 12228 / 1C / PRS 101 / PAO1)). The data set can be described thus: Non-competitive inhibition of Pseudomonas aeruginosa IMPDH in presence of 2 mM NAD+ by Michaelis-Menten equation. A digest of the protocol: as §3

Calls of active or inactive are those of the source. The rule behind the calls is not given here. A value given as a limit tells only on which side of the number the result lay.

Inosine-5'-monophosphate dehydrogenase 2 (Homo sapiens), sequence (P12268 2-514 limits assumed): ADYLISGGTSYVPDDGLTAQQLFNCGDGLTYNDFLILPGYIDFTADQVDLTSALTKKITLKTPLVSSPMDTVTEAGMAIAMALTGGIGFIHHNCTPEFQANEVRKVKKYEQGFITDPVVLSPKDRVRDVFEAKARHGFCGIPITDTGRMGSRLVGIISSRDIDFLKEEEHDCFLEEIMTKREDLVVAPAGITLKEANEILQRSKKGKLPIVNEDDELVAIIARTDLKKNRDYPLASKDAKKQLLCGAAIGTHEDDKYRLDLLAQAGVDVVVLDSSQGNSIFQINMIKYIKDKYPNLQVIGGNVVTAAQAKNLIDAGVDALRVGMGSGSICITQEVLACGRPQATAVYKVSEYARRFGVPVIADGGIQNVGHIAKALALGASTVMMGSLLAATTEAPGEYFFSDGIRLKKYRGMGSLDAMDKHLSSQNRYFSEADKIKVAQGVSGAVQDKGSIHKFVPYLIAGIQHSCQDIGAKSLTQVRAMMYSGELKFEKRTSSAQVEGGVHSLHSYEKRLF

`CC(C)(NC(=O)Nc1ccc(Cl)c([N+](=O)[O-])c1)c1cccc(-c2c[nH]cn2)c1`: the remaining at 2 h in data set [1] and in data set [11] was greater than 95% each time. In addition, the inhibition at 32 µg/mL with Staphylococcus aureus [2] was found to be 79.3%. For the same molecule, the inhibition entry in [3] and in data set [9] was “inactive” in each case. Besides, the inhibition was found to be 99% in [4], 99% in the data set on Pseudomonas aeruginosa and 89% in the data set on Staphylococcus aureus [6]. In addition, the values for the IC50 in data set [5], in data set [7] and in data set [8] were 150 nM, 140 nM and 150 nM, respectively. Also, the inhibition entry in data set [10] and in data set [12] was “Active” throughout. Further, the Activity result with Caco-2 is recorded as “Non-toxic”.
